From the M2OR odorant receptor database

Tests used:
Settings in all cases: stereoisomer not certain
UniProt A2ATE5 = target: T1, UniProt A2ATE5
T1 sequence (whole entry): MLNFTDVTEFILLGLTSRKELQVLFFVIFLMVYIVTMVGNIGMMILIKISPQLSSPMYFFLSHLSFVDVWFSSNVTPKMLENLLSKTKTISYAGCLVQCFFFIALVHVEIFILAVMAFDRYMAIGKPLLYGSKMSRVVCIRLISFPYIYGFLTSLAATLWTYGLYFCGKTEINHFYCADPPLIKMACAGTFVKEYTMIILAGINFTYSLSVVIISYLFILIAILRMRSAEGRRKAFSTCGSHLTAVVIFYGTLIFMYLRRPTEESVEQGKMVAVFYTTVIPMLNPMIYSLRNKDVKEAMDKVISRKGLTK
Summary of the method: (§1)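 Each receptor–molecule pair is labelled responsive or non-responsive (inactive) according to whether the original authors judged the measured signal statistically different from baseline. The data were taken from the main text and supplementary material of published papers and checked for typos and inconsistencies. Assay methods differed by source, with transient luciferase assays in mammalian cell lines being common.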

UniProt A2AVB0 = target: T2, UniProt A2AVB0
T2 sequence (whole entry): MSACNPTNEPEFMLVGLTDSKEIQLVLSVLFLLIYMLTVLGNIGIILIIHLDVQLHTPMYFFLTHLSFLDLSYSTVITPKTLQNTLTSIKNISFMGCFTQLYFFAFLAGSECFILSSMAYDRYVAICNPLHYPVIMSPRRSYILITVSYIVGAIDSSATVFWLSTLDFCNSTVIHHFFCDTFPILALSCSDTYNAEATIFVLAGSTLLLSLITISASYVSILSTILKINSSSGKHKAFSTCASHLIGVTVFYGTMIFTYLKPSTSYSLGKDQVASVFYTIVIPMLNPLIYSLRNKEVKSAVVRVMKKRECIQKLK
Summary of the method: as §1

UniProt A2AVB5 = target: T3, UniProt A2AVB5
T3 sequence (whole entry): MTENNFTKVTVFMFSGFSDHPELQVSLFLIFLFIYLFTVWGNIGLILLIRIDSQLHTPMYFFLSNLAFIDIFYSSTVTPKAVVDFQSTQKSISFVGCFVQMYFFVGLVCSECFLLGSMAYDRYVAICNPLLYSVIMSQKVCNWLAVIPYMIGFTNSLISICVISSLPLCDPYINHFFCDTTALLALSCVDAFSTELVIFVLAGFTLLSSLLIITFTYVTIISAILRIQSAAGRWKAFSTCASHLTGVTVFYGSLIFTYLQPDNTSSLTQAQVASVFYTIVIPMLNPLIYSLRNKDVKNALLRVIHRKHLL
Summary of the method: as §1

UniProt B2RVX8 = target: T4, UniProt B2RVX8
T4 sequence (whole entry): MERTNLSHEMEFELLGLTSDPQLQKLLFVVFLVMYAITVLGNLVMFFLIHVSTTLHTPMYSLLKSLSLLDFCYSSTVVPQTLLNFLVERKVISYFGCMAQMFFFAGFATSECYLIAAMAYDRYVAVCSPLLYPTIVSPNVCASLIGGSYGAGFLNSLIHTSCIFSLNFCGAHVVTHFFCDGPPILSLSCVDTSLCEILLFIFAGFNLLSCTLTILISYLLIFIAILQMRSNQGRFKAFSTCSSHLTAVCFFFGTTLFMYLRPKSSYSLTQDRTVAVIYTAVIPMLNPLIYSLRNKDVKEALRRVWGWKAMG
Summary of the method: as §1

UniProt E9PVX1 = target: T5, UniProt E9PVX1
T5 sequence (whole entry): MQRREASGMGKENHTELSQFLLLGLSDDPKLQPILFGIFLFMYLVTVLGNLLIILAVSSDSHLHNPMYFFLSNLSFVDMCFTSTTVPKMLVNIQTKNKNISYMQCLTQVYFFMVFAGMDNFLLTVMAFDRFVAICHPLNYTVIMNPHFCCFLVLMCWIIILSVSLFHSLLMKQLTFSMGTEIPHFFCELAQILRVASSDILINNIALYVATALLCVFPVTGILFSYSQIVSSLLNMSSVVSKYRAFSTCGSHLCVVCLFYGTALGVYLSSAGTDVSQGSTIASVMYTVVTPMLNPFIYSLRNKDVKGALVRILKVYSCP
Summary of the method: as §1

UniProt E9PZ66 = target: T6, UniProt E9PZ66
T6 sequence (whole entry): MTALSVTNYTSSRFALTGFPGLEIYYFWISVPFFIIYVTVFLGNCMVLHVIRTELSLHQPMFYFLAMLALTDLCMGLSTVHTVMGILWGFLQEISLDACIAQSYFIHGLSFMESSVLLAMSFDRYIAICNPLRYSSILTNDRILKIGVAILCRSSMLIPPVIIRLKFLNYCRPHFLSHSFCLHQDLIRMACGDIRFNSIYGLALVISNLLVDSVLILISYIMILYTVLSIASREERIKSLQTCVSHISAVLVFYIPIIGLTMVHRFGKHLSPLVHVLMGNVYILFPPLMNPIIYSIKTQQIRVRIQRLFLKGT
Summary of the method: as §1

UniProt E9Q4X7 = target: T7, UniProt E9Q4X7
T7 sequence (whole entry): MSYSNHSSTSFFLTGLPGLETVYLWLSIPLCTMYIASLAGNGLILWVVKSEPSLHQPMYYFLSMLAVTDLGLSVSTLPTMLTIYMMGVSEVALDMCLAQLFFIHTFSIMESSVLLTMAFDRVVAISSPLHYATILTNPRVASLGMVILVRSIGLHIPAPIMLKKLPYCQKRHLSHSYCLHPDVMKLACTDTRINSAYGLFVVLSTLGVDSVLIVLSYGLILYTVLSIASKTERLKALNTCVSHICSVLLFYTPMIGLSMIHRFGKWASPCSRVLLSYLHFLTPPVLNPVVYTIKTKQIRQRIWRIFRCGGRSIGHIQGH
Summary of the method: as §1

UniProt E9Q546 = target: T8, UniProt E9Q546
T8 sequence (whole entry): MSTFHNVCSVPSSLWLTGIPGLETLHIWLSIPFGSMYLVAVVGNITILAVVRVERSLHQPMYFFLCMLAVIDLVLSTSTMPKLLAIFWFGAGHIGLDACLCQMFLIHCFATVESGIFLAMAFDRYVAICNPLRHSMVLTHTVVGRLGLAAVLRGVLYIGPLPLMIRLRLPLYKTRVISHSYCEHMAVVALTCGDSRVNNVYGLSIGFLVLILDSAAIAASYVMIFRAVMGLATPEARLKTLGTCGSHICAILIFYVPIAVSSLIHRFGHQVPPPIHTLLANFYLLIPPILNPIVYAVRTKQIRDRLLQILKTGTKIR
Summary of the method: as §1

UniProt E9Q6Z7 = target: T9, UniProt E9Q6Z7
T9 sequence (whole entry): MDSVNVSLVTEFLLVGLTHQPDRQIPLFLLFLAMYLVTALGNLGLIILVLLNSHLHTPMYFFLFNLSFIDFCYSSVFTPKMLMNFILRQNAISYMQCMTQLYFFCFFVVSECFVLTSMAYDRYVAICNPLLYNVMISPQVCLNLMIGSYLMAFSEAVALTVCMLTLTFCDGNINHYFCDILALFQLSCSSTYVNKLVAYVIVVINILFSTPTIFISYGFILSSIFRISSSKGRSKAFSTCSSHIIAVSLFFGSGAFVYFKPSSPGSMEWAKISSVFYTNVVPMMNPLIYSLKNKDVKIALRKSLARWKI
Summary of the method: as §1

UniProt K7N609 = target: T10, UniProt K7N609
T10 sequence (whole entry): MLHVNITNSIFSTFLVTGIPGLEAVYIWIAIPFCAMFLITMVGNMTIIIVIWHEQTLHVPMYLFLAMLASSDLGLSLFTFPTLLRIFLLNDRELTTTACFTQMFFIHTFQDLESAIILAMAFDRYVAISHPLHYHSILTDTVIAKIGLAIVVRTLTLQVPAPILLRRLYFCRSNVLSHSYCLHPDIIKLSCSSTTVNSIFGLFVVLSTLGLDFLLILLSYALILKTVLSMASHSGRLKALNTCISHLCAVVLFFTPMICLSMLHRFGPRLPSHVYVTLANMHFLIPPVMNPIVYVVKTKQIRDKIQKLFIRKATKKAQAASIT
Summary of the method: as §1

UniProt A2AVA9 = target: UniProt A2AVA9
Summary of the method: as §1

UniProt A2AVC3 = target: UniProt A2AVC3
Summary of the method: as §1

UniProt E9PXH6 = target: UniProt E9PXH6
Summary of the method: as §1

UniProt E9Q891 = target: UniProt E9Q891
Summary of the method: as §1

UniProt K7N5T5 = target: UniProt K7N5T5
Summary of the method: as §1

UniProt E9PX47 = target: T11, UniProt E9PX47
T11 sequence (whole entry): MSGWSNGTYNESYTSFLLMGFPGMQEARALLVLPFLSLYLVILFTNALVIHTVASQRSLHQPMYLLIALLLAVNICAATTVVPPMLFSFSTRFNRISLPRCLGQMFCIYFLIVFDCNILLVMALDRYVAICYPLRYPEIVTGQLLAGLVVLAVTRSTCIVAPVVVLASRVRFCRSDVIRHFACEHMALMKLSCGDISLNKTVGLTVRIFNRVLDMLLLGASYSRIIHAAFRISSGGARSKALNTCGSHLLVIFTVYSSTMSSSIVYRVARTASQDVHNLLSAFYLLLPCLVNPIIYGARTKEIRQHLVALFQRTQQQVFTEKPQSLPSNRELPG
Summary of the method: as §1

UniProt E9PXN3 = target: T12, UniProt E9PXN3
T12 sequence (whole entry): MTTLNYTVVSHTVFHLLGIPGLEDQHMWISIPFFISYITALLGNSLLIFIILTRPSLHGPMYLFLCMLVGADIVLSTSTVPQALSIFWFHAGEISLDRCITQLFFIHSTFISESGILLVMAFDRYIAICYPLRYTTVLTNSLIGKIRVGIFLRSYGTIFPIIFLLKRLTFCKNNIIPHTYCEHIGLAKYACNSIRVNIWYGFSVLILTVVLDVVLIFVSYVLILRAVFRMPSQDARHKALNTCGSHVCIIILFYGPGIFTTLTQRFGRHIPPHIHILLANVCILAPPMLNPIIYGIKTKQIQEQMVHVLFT
Summary of the method: as §1
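Also: active if original authors judged signal statistically different from baseline.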

UniProt K7N5T5, sequence (K7N5T5 as listed by the source): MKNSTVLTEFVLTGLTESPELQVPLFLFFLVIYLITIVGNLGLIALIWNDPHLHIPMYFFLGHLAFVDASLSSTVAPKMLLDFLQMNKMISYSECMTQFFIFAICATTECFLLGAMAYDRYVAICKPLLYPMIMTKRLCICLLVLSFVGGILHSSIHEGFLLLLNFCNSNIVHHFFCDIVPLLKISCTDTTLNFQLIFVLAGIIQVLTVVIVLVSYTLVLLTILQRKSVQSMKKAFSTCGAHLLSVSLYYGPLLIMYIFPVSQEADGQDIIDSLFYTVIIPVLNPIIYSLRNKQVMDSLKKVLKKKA
UniProt E9PXH6, sequence (E9PXH6 as listed by the source): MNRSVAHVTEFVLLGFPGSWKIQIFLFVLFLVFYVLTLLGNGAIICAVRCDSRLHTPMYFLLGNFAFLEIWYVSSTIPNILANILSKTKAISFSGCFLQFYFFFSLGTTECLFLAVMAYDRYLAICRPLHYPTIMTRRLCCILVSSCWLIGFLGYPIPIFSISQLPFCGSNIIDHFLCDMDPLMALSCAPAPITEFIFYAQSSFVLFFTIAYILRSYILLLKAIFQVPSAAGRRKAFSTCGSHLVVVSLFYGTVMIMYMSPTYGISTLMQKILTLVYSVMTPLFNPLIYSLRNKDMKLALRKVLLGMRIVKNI
UniProt A2AVC3, sequence (A2AVC3 as listed by the source): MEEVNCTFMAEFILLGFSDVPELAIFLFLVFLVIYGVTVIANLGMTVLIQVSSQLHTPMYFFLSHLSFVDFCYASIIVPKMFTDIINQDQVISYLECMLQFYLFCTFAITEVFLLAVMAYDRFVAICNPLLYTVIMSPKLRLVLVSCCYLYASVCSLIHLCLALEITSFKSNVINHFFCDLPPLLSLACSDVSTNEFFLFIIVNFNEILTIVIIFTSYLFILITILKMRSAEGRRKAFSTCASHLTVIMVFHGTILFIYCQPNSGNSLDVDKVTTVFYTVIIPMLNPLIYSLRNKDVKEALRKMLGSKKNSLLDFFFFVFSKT
UniProt A2AVA9, sequence (A2AVA9 as listed by the source): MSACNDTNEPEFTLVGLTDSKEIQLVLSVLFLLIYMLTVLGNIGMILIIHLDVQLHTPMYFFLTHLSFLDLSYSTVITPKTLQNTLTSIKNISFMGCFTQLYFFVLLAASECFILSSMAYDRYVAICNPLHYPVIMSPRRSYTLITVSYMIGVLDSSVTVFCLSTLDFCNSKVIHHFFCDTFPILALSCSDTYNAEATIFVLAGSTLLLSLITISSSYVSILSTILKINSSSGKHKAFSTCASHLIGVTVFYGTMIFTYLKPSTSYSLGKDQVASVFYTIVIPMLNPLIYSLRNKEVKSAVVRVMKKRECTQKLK
UniProt E9Q891, sequence (E9Q891 as listed by the source): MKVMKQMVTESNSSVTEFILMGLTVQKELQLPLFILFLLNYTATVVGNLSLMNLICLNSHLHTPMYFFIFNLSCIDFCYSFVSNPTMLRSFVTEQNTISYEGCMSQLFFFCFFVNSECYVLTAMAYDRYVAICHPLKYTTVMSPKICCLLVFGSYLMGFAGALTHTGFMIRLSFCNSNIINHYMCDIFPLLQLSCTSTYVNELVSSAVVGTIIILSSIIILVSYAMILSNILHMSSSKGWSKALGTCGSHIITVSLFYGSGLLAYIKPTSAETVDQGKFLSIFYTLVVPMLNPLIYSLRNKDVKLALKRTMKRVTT

Structure (SMILES)	odorant receptor agonist call (UniProt A2ATE5)	odorant receptor agonist call (UniProt A2AVB0)	odorant receptor agonist call (UniProt A2AVB5)	odorant receptor agonist call (UniProt B2RVX8)	odorant receptor agonist call (UniProt E9PVX1)	odorant receptor agonist call (UniProt E9PZ66)	odorant receptor agonist call (UniProt E9Q4X7)	odorant receptor agonist call (UniProt E9Q546)	odorant receptor agonist call (UniProt E9Q6Z7)	odorant receptor agonist call (UniProt K7N609)	odorant receptor agonist call (UniProt A2AVA9)	odorant receptor agonist call (UniProt A2AVC3)	odorant receptor agonist call (UniProt E9PXH6)	odorant receptor agonist call (UniProt E9Q891)	odorant receptor agonist call (UniProt K7N5T5)	odorant receptor agonist call (UniProt E9PX47)	odorant receptor agonist call (UniProt E9PXN3)
CC(=O)OCC=C(C)C	inactive	inactive	inactive	inactive	inactive	inactive	inactive	inactive	inactive	inactive	–	–	–	–	–	–	–
CCCCCOC(=O)CCCCC	inactive	inactive	inactive	inactive	inactive	inactive	inactive	inactive	inactive	inactive	–	–	–	–	–	–	–
CCCCC(=O)CC	inactive	inactive	inactive	inactive	inactive	inactive	inactive	inactive	inactive	inactive	–	–	–	–	–	–	–
CC(=O)OCc1ccccc1	inactive	inactive	inactive	inactive	inactive	inactive	inactive	inactive	inactive	inactive	–	–	–	–	–	–	–
CCCCCC1=C(C)CCC1=O	inactive	inactive	inactive	active	inactive	inactive	inactive	inactive	inactive	inactive	–	–	–	–	–	–	–
CCC(=O)O	inactive	inactive	inactive	inactive	inactive	inactive	inactive	inactive	inactive	inactive	–	–	–	–	–	–	–
CCCCCC=O	inactive	inactive	inactive	inactive	inactive	inactive	inactive	inactive	inactive	inactive	–	–	–	–	–	–	–
O=C1CCOc2ccccc21	inactive	inactive	active	inactive	inactive	inactive	inactive	inactive	inactive	inactive	active	inactive	active	active	inactive	–	–
CCCCCCCC(C)=O	inactive	inactive	inactive	inactive	inactive	inactive	inactive	inactive	inactive	inactive	–	–	–	–	–	–	–
CCOC(=O)C(C)C	inactive	inactive	inactive	inactive	inactive	inactive	inactive	inactive	inactive	inactive	–	–	–	–	–	–	–
CCCCCCCO	inactive	inactive	inactive	inactive	inactive	inactive	inactive	inactive	inactive	inactive	–	–	–	–	–	inactive	inactive
CC(=O)Oc1ccccc1	inactive	inactive	inactive	inactive	inactive	inactive	inactive	inactive	inactive	inactive	–	–	–	–	–	–	–
CCCCCCCCS	inactive	inactive	inactive	inactive	inactive	inactive	inactive	inactive	inactive	inactive	–	–	–	–	–	–	–
CCCCCCCCCS	inactive	inactive	inactive	inactive	inactive	inactive	inactive	inactive	inactive	inactive	–	–	–	–	–	–	–
CCCCC(=O)O	inactive	inactive	inactive	inactive	inactive	active	inactive	inactive	inactive	inactive	–	–	–	–	–	inactive	inactive
C=C(C)C1CCC(C)C(=O)C1 (centres undefined)	inactive	inactive	inactive	inactive	inactive	inactive	inactive	inactive	inactive	inactive	–	–	–	–	–	–	–
c1ccccc1	inactive	inactive	inactive	inactive	inactive	inactive	inactive	inactive	inactive	inactive	–	–	–	–	–	–	–
CCC(=O)C(=O)CC	inactive	inactive	inactive	inactive	inactive	inactive	inactive	inactive	inactive	inactive	–	–	–	–	–	–	–
CCCCCCCCCO	inactive	inactive	inactive	inactive	inactive	inactive	inactive	inactive	inactive	inactive	–	–	–	–	–	inactive	inactive
CCCCCCO	inactive	inactive	inactive	inactive	inactive	inactive	inactive	inactive	inactive	inactive	–	–	–	–	–	inactive	inactive
COc1cc(C(=O)O)ccc1O	inactive	inactive	inactive	inactive	inactive	inactive	active	inactive	inactive	active	–	–	–	–	–	–	–
O=C(c1ccccc1)c1ccccc1	inactive	inactive	inactive	inactive	inactive	inactive	inactive	inactive	inactive	inactive	–	–	–	–	–	–	–
CCCCCCCCC(=O)O	inactive	inactive	inactive	inactive	inactive	inactive	inactive	inactive	inactive	inactive	–	–	–	–	–	inactive	–
